Assay results reported in ChEMBL document CHEMBL3286350, “Aplysinellamides A-C, bromotyrosine-derived metabolites from an Australian Aplysinella sp. marine sponge” (2014).
Activity calls are given as the source filed them. The calls are words filed in the database; no cut-off is given here.

system: CCF-STTG1; assay: Induction of apolipoprotein E secretion from human CCF-STTG1 cells up to 40 uM after 96 hrs by ELISA; format: functional, cell-based
Procedure, shortened: (§1)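 Human CCF-STTG1 astrocytoma cells were incubated with test compounds at concentrations of up to 40 μM for 96 h, and apolipoprotein E secretion was then measured. The assay was also applied to fractions.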

SMILES	Activity
COc1ccc(/C=C/C(=O)NCCCC[C@@H](N)C(=O)O)cc1Br	inactive
COc1c(Br)cc(/C=C/C(=O)NCCCC[C@@H](N)C(=O)O)cc1Br	inactive
CNCCc1cc(Br)c(OCCCN(C)C)c(Br)c1	inactive
COc1ccc(/C=C/C(=O)NCCCCC(=O)O)cc1Br	inactive
COc1ccc(CC(C(=O)O)[N+](C)(C)C)cc1Br (stereo not given)	inactive
CN(C)CCc1cc(Br)c(O)c(Br)c1	inactive
CN(C)CCCOc1c(Br)cc(CC[N+](C)(C)O)cc1Br	inactive
COc1ccc(C[C@H](N)C(=O)NCCc2cc(Br)c(OCCCN(C)C)c(Br)c2)cc1Br	inactive
COc1c(Br)cc(C(=O)O)cc1Br	inactive

system: CCF-STTG1; assay: Induction of apolipoprotein E secretion from human CCF-STTG1 cells at 30 uM after 96 hrs by ELISA relative to control; format: functional; procedure, shortened: as §1

SMILES	fold change (FC)
CN(C)CCCOc1c(Br)cc(CCN(C)C)cc1Br [APLYSAMINE]	2
